Screening results as filed in PubChem.
Most compounds without a hit are left out; they make up all but 2.4% or so of the library.
HTRA1 inhibitor = HTRA1 serine protease inhibitors, primary screen, biochemical, fluorescence polarization, HTS; recombinant HTRA1, FP-rhodamine activity-based probe; actives 0.5% (n = 340,000); Q92743; inhibition, % at 5.96 µM; in the data active means inhibition above about 36%
JMJD2C inh = inhibitors of GASC-1 histone demethylase, primary screen, biochemical, fluorescence, DELFIA europium; actives 0.069% (n = 330,000); inhibition, % at 2.35 µM; AID 2099, 2009; GST-JMJD2C(1-420) H3K9me3 demethylation; Lysine-specific demethylase 4C (Homo sapiens), Q9H3R0;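 active means more than half of a compound's replicate wells show inhibition beyond 50%, single wells judged on their own value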;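 further: signal counts dimethyl H3K9 product captured on neutravidin plate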
SIAE inh = human SIAE inhibitors, primary screen, biochemical, fluorescence polarization, FP-Rh probe, 1536-well HTS | Sialate O-acetylesterase (Homo sapiens), Q9HAT2 | SIAE FP-Rh probe binding | inhibition, % at 9.66 µM | actives 0.69% (n = 370,000) | AID 1053197, 2014;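 active means inhibition above a cutoff: mean of compounds within the control limits plus 3 SD of those, cut at about 17% in these data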
Target sequence (Q9HAT2 whole entry, looked up): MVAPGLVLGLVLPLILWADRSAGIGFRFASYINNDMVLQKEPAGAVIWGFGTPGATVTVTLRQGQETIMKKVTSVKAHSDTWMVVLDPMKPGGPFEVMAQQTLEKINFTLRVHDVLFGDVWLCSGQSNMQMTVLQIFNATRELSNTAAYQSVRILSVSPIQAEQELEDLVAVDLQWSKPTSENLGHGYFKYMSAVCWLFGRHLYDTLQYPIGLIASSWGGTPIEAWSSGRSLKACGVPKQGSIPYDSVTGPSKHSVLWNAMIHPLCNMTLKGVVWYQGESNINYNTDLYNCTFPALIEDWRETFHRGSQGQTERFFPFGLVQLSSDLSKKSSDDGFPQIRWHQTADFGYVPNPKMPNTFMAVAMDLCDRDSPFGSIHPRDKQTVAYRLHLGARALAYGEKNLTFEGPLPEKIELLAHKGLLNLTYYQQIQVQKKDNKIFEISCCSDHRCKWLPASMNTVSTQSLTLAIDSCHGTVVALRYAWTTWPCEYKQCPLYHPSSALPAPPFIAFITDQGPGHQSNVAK
ABHD4 inh = ABHD4 inhibitors, primary screen, biochemical, fluorescence polarization, mouse | (Lyso)-N-acylphosphatidylethanolamine lipase (Mus musculus), Q8VD66 | purified mABHD4, FP-Rh probe fluorescence polarization | inhibition, % at 8.92 µM | actives 0.54% (n = 370,000);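 active means inhibition exceeding the mean over every tested compound plus 3 SD, cut at about 30% in these data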
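system = mouse ABHD4 enzyme, wild type | medium = HEPES pH 7.0, NaCl, Pluronic buffer | also added = FP-Rh probe | incubation = Enzyme–compound pre-incubation 45 min, then probe 60 min, both 25 °C | technique = fluorescence polarization, excitation 525 nm, emission 598 nm, BODIPY TMR filters | controls = S159A mutant high control, sample median low control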
PRMT1 inh = PRMT1 methyltransferase inhibitors, primary screen, biochemical, fluorescence polarization. recombinant PRMT1, activity-based probe fluorescence polarization. Protein arginine N-methyltransferase 1 (Homo sapiens), Q99873. inhibition, % at 2.79 µM. actives 1.3% (n = 370,000). AID 652257, 2013;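 active means inhibition above about 21% made by adding two undisclosed values, limit read from the data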
PRMT1 confirm = PRMT1 methyltransferase inhibitors, confirmation, biochemical, fluorescence polarization, triplicate. shares compounds with PRMT1 inh. recombinant His-PRMT1, activity-based probe fluorescence polarization. inhibition, % at 2.79 µM. actives 42% (n = 3,300);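 active means mean inhibition across replicates above the hit cutoff derived for the earlier primary screen, cut at about 22% in these data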
Large screens that a line does not name were inactive (follow-up assays come after a bar, where shown).

c1coc(-c2nnc3sc(Cc4cccs4)nn23)c1	PRMT1 inh 64 | PRMT1 confirm inactive
NC(=O)CCC(NC(=O)c1ccc(Cl)cc1)C(=O)O (stereo not drawn)	PRMT1 inh 51.6 | PRMT1 confirm inactive
COc1cc(/C=C2/C(=O)NN(c3ccc(F)cc3)C2=O)cc(Cl)c1O	none
O=[N+]([O-])c1ccccc1C=Nn1c(-c2cc(-c3ccccc3)n[nH]2)n[nH]c1=S	PRMT1 inh 42 (no result: HTRA1 inhibitor, JMJD2C inh) | PRMT1 confirm inactive
CCN=C1SC(CC(=O)NCCc2ccc(OC)cc2)C(=O)N1CC (stereo not drawn)	PRMT1 inh 31 | PRMT1 confirm inactive
Cc1ccccc1OCC(=O)NN1C(=O)C2C3C=CC(O3)C2C1=O (stereo not drawn)	none
CCCOc1ccc(CNC(=O)c2ccc3c(c2)N(CC)CCS3)cc1	PRMT1 inh 28 | PRMT1 confirm inactive
O=C(N/N=C/c1ccccn1)c1ccccc1	none
O=C(O)/C(=C\c1ccco1)NC(=O)c1ccc(Br)o1	none
COc1ccc(/C=C2\Sc3ccc(C(=O)NCc4cccnc4)cc3N(C)C2=O)cc1OC	PRMT1 inh 32 | PRMT1 confirm inactive
COc1cc(N2C(=O)C=CC2=O)ccc1N1C(=O)C=CC1=O	PRMT1 inh 91 (no result: JMJD2C inh) | PRMT1 confirm 87
Cc1ccc(-n2c(CCC(=O)O)ccc2-c2cccs2)cc1C	PRMT1 inh 32 | PRMT1 confirm inactive
COc1ccc(N2CSC3=C(C#N)C(c4cc(OC)ccc4OC)CC(=O)N3C2)c(OC)c1 (stereo not drawn)	none (no result: SIAE inh, ABHD4 inh, PRMT1 inh)
COC(=O)[C@]12C[C@H](CC(=O)N3CCCCC3)C(=O)N(CCc3ccc(OC)c(OC)c3)C1=C[C@H](C1CCCC1)O[C@@H]2C	none (no result: HTRA1 inhibitor, JMJD2C inh)
CC(C)NC(=O)c1cc(-c2ccco2)nn1-c1ccc(Cl)cc1	PRMT1 inh 31 | PRMT1 confirm inactive
CC[C@H](C)[C@H]1CNC(=S)N1CC1CCN(CCC23CC4CC(CC(C4)C2)C3)CC1	none (no result: JMJD2C inh)
O=S(=O)(c1cccc(-c2n[nH]c(=S)n2-c2cccc(C(F)(F)F)c2)c1)N1CCOCC1	none
COc1cccc(Cn2cnc(-c3ccccc3OC)c2-c2ccco2)c1	PRMT1 inh 32 (no result: HTRA1 inhibitor, JMJD2C inh) | PRMT1 confirm inactive
C/C(=N\NS(=O)(=O)c1ccc(C(C)(C)C)cc1)c1ccccc1	none
O=S1(=O)CC=C(CSC(=S)NC2CCS(=O)(=O)C2)C1 (stereo not drawn)	PRMT1 inh 26 | PRMT1 confirm 91
CCN1CCN(C(=S)c2ccc(OCC(=O)NCc3ccccc3)cc2)CC1	PRMT1 inh 27 | PRMT1 confirm 38
CSc1cnn(Cc2ccccc2)c(=O)c1SCc1ccccc1	PRMT1 inh 74 | PRMT1 confirm inactive
COc1ccc(CCNC(=O)CC2SC(=NCCc3ccccc3)NC2=O)cc1 (stereo not drawn)	PRMT1 inh 26 | PRMT1 confirm inactive
COc1ccccc1Nc1n[nH]c(=S)s1	PRMT1 inh 47 | PRMT1 confirm inactive
COC(=O)c1cc(C(C)c2ccccc2O)n2ccccc12 (stereo not drawn)	none (no result: HTRA1 inhibitor, JMJD2C inh)
COc1ccc(Nc2nc(-c3ccccc3)nc3ccccc23)cc1	none
N#Cc1cccc(NC(=O)OC2CC3CC2[C@H]2CCCCN2C3)c1 (stereo partly drawn)	none (no result: HTRA1 inhibitor, JMJD2C inh)
O=c1[nH]c2cc(Br)c(Br)nc2[nH]1	none (no result: HTRA1 inhibitor, JMJD2C inh)
O=C(Nc1ccc(C(=O)O)cc1)/C(=C\c1ccco1)NC(=O)c1ccc(Br)o1	PRMT1 inh 25 | PRMT1 confirm inactive
COc1ccc(S(=O)(=O)NCc2cccnc2)cc1NC(=O)c1ccccc1C	PRMT1 inh 48 (no result: JMJD2C inh) | PRMT1 confirm inactive
C/C(=N/NC(=O)Cc1cccs1)c1cccc([N+](=O)[O-])c1	none (no result: HTRA1 inhibitor, JMJD2C inh)
O=[N+]([O-])c1ccc(CS(=O)c2ccccc2)cc1 (stereo not drawn)	none (no result: JMJD2C inh)
CC(C)(C)Cc1c(-c2ccc(C#N)cc2)nc2ccc(Cl)cn12	none (no result: JMJD2C inh)
CC(=O)c1sc2nc(-c3cccs3)cc(C(F)(F)F)c2c1N	PRMT1 inh 31 | PRMT1 confirm inactive
O=C(/C=C/c1ccccc1)CCN1CCCCC1	PRMT1 inh 25 (no result: JMJD2C inh) | PRMT1 confirm 50
c1ccc(-c2ccn3nnnc3n2)cc1	none
CC(C)Nc1ncnc2c1ncn2[C@H]1CN(Cc2ccccc2)C[C@@H](CO)O1	none (no result: HTRA1 inhibitor, JMJD2C inh)
Cc1ccc(-c2cnc(C(O)c3ccc(Cl)cc3C)[nH]2)cc1 (stereo not drawn)	none (no result: HTRA1 inhibitor, JMJD2C inh)
O=C(CCl)Nc1ncc(S(=O)(=O)c2ccc([N+](=O)[O-])cc2)s1	PRMT1 inh 33 | PRMT1 confirm inactive
Cc1ccc(CN2CCCCC(NC(=O)Nc3ccccc3)C2=O)cc1 (stereo not drawn)	none (no result: HTRA1 inhibitor, JMJD2C inh)
Cc1ccc(-n2nnnc2C(Cl)(Cl)c2nnnn2-c2ccc(C)cc2)cc1	PRMT1 inh 48 | PRMT1 confirm 90
CCOc1ccc2[nH]c(C(=O)N/N=C/c3ccc(OC)cc3)cc2c1	none
O=C(NC(Cc1ccccc1)C(=O)O)/C(=C\c1ccco1)NC(=O)c1ccc(Br)cc1 (stereo not drawn)	PRMT1 inh 35 | PRMT1 confirm inactive
O=C1NC(C(=O)O)=CC(c2ccc([N+](=O)[O-])cc2)N1 (stereo not drawn)	none
Nc1[nH]c(C(=O)c2ccc(Br)cc2)c(-c2ccccc2Br)c1C(=O)NCCc1c[nH]c2ccccc12	none (no result: HTRA1 inhibitor, JMJD2C inh)
O=C(CCc1ccccc1)NN1C(=O)C2C3C=CC(O3)C2C1=O (stereo not drawn)	PRMT1 inh 57 | PRMT1 confirm inactive
COc1ccc(N2C(=O)CC(Sc3ccccc3C(=O)O)C2=O)c([N+](=O)[O-])c1 (stereo not drawn)	PRMT1 inh 100 | PRMT1 confirm 55
O=C(CCN1C(=O)/C(=C\c2ccco2)SC1=S)Nc1ccc(C(=O)O)c(O)c1	PRMT1 inh 38.6 | PRMT1 confirm 28.5
O=C1C(Cl)=C(N2CCOCC2)C(=O)N1c1ccccc1F	PRMT1 inh 40 | PRMT1 confirm inactive
O=c1c2sccc2nc(SCc2cc(=O)n3ccccc3n2)n1Cc1ccccn1	PRMT1 inh 27 (no result: HTRA1 inhibitor) | PRMT1 confirm inactive
COc1ccc(-c2cc(-c3nnc4sc(Cc5cccs5)nn34)[nH]n2)cc1	none (no result: HTRA1 inhibitor, JMJD2C inh)
